ChEMBL document CHEMBL1145990, “Synthesis and in vitro antitumor activity of phenanthrolin-7-one derivatives, analogues of the marine pyridoacridine alkaloids ascididemin and meridine: structure-activity relationship” (J Med Chem, 2003)

Key:
A-427 = assay: In vitro antitumor effects against human A-427 cell lines.; type: functional, cell-based
Summary of the method: (§1)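 Cells grown at 37°C in sealed dishes in MEM with 5% FCS, seeded at 40000 cells/mL and allowed 24 h to plate. Six concentrations from 10 µM to 0.1 nM were tested. Growth was read by MTT reduction to formazan at 570 nm (630 nm reference), in sextuplicate. IC50 is the concentration giving 50% growth inhibition versus control, as the mean of three independent assays.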

A549 = assay: In vitro antitumor effects against human A-549 cell lines.; type: functional, cell-based; summary of the method: as §1
HCT-15 = assay: In vitro antitumor effects against human HCT-15 cell lines.; type: functional, cell-based; summary of the method: as §1
J82 = assay: In vitro antitumor effects against human J82 cell lines.; type: functional, cell-based; summary of the method: as §1
MCF7 = assay: In vitro antitumor effects against human MCF-7 cell lines.; type: functional, cell-based; summary of the method: as §1
LoVo = assay: In vitro antitumor effects against human LoVo cell lines.; type: functional, cell-based; summary of the method: as §1
Mus musculus = assay: Maximum tolerated dose following single i.p. injection to B6D2F1/jico mice.; type: functional
Summary of the method: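 Healthy non-tumour-bearing B6D2F1 mice given one acute intraperitoneal dose at 5, 10, 20, 40, 80 or 160 mg/kg. Three mice per dose group. Survival and body weight recorded for up to 28 days after injection. MTD taken as the highest dose tolerable acutely.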

PC-3 = assay: In vitro antitumor effects against human PC-3 cell lines.; type: functional, cell-based; summary of the method: as §1
SW1088 = assay: In vitro antitumor effects against human SW 1088 cell lines.; type: functional, cell-based
T-24 = assay: In vitro antitumor effects against human T24 cell lines.; type: functional, cell-based; summary of the method: as §1
T47D = assay: In vitro antitumor effects against human T-47D cell lines.; type: functional, cell-based; summary of the method: as §1
U373 MG = assay: In vitro antitumor effects against human U-373MG cell lines.; type: functional, cell-based, U-373MG ATCC; summary of the method: as §1
U-87 MG = assay: In vitro antitumor effects against human U87MG cell lines.; type: functional, cell-based, U-87MG ATCC; summary of the method: as §1

SMILES	IC50 (A-427) [nM]	IC50 (A549) [nM]	IC50 (HCT-15) [nM]	IC50 (J82) [nM]	IC50 (MCF7) [nM]	IC50 (LoVo) [nM]	MTD (Mus musculus) [mg/kg]	IC50 (PC-3) [nM]	IC50 (SW1088) [nM]	IC50 (T-24) [nM]	IC50 (T47D) [nM]	IC50 (U373 MG) [nM]	IC50 (U-87 MG) [nM]
COc1cnc2c3c(nccc13)-c1cccnc1C2=O	70	50	90	800	60	700	>160	80	80	60	6000	70	50
O=C1c2c(Cl)ccnc2-c2nccc3ccnc1c23	700	800	1000	4000	600	1000	20	5000	4000	3000	1000	4000	800
COc1ccnc2c1-c1nccc3ccnc(c13)C2=O	70	300	100	2000	200	300	5	900	2000	300	3000	100	100
O=C1c2nccc(O)c2-c2nccc3ccnc1c23	6000	6000	6000	6000	5000	5000	10	> 10000	6000	8000	6000	6000	8000
COc1cnc2c3c(nccc13)-c1ncccc1C2=O	500	500	700	4000	400	5000	>160	500	300	500	7000	600	300
COc1ccnc2c1C(=O)c1ncc(OC)c3ccnc-2c13	800	5000	3000	5000	2000	800	80	800	3000	2000	5000	2000	800
CN(C)c1cc(Cl)nc2c1-c1nccc3ccnc(c13)C2=O	6000	> 10000	5000	5000	6000	5000	40	> 10000	5000	6000	4000	6000	6000
COc1ccc2c(n1)C(=O)c1nccc3ccnc-2c13	6000	9000	6000	5000	5000	5000	40	6000	5000	6000	6000	6000	6000
COc1cnc2c3c(nccc13)-c1c(N(C)C)ccnc1C2=O	3000	3000	3000	6000	4000	3000	>160	6000	6000	5000	4000	5000	3000
COc1ccnc2c1-c1nccc3c(OC)cnc(c13)C2=O	6	5	40	200	30	8	20	40	8	9	60	7	8
COc1ccc2c(n1)-c1nccc3ccnc(c13)C2=O	6000	9000	6000	5000	5000	> 10000	>160	6000	5000	5000	6000	5000	6000
O=C1c2cccnc2-c2nccc3ccnc1c23	7000	800	900	5000	200	2000	10	5000	4000	300	700	800	500
CN(C)c1ccnc2c1-c1nccc3ccnc(c13)C2=O	900	1000	2000	4000	900	2000	10	4000	5000	1000	4000	1000	2000
COc1cc(OC)c2c(n1)C(=O)c1nccc3ccnc-2c13	5000	6000	5000	5000	5000	4000	40	6000	5000	6000	5000	6000	5000
COc1ccnc2c1C(=O)c1nccc3ccnc-2c13	800	800	800	3000	600	900	10	600	900	700	400	800	4000
O=C1c2ncccc2-c2nccc3ccnc1c23	700	3000	600	5000	600	2000	10	900	5000	800	800	4000	6000
COc1ccc2c(n1)C(=O)c1ncc(OC)c3ccnc-2c13	500	800	600	8000	500	600	>160	1000	500	600	1000	800	700
